The list is not random: actives were taken first. Their share in the collection is about 1.4%.
A3A deaminase: APOBEC3A ssDNA deaminase inhibitors, primary screen, selectivity assay for APOBEC3G inhibitor project, biochemical, FAM/TAMRA oligo cleavage fluorescence; DNA dC->dU-editing enzyme APOBEC-3A (Homo sapiens), P31941; recombinant A3A, FAM/TAMRA ssDNA deamination fluorescence; inhibition, % at 20 µM; 330,000 tested, 0.41% active;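 active = at least 40% inhibition at 20 µM here, with at most 30% in a related deaminase screen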;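 also: plate controls were A3A with DMSO for no effect and wells lacking A3A enzyme for full effect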
Target sequence (P31941 whole entry, looked up): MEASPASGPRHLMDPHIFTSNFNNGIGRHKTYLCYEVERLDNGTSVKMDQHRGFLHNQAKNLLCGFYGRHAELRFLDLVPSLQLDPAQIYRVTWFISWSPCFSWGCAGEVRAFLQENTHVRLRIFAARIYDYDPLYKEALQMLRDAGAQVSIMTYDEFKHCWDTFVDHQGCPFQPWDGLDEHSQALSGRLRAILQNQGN
CXCR6 block: CXCR6 receptor inhibitors, primary screen, cell-based, beta-arrestin, luminescence, CHO-K1 PathHunter, 1536-well. C-X-C chemokine receptor type 6 (Homo sapiens), O00574. inhibition, % at 20 µM. 360,000 tested, 0.36% active; in the data active = inhibition above about 34%, passing the limit was not always enough;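 also: antagonist mode with CXCL16 agonist at 10 nM final; 0% = 10 nM CXCL16 with DMSO and 100% = unstimulated wells without agonist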
Target sequence (O00574 whole entry, looked up): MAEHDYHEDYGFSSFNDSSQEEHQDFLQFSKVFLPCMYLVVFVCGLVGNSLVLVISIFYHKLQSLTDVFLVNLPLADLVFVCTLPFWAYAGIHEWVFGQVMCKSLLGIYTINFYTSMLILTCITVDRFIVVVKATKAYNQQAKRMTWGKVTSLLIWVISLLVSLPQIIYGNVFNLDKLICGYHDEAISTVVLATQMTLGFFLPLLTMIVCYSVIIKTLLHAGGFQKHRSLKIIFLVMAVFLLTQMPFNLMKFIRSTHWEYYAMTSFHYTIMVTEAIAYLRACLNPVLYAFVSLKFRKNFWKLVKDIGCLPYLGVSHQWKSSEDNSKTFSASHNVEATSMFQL
APJ antagonist: antagonists of human apelin receptor APJ, primary screen, CHO-K1 cells, beta-arrestin complementation, luminescence; P35414; inhibition, % at 20 µM; 330,000 tested, 0.32% active;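 active = inhibition above about 40% at 20 µM, limit read from the data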;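 also: cells challenged with 10 nM apelin-13 agonist together with compound; plate controls were apelin-13 plus DMSO wells for no effect and DMSO wells lacking apelin-13 for full effect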
CCR6 antag: CCR6 receptor antagonists, primary screen, cell-based, CHO-K1, luminescence, beta-arrestin, uHTS | C-C chemokine receptor type 6 (Homo sapiens), P51684 | CHO-K1 CCR6 PathHunter beta-arrestin, CCL20-stimulated | inhibition, % at 20 µM | 340,000 tested, 0.49% active;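 active = compounds whose inhibition of the agonist-driven luminescence signal at 20 µM reaches about 50%, limit read from the data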;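 also: cells stimulated with CCL20 at 14 nM final; plate controls were DMSO with CCL20 for no effect and DMSO without agonist for full effect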
APOBEC3G inh: APOBEC3G DNA deaminase inhibitors, primary screen, biochemical, fluorescence, single-stranded DNA substrate, uHTS; DNA dC->dU-editing enzyme APOBEC-3G (Homo sapiens), Q9HC16; recombinant A3G, ssDNA deamination FAM/TAMRA fluorescence; 330,000 tested, 0.28% active; AID 493012, 2011; inhibition, % at 20 µM;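 active = inhibition of at least 40% at 20 µM, with no more than 30% in the related APOBEC3A deaminase screen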;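 also: plate controls were DMSO wells with A3G for no effect and wells lacking A3G enzyme for full effect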
APJ ag: agonists of human apelin receptor APJ, primary screen, CHO-K1 cells, PathHunter beta-arrestin, luminescence. P35414. 0% DMSO wells, 100% apelin. activation, % at 20 µM. 330,000 tested, 0.11% active;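 active = activation more than six SD over the plate average, tested at 20 µM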;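 also: 0% = DMSO alone and 100% = apelin-13 at 10 nM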
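Assay system: CHO-K1 cells stably expressing ProLink-tagged human APJ and arrestin–beta-gal acceptor. Compound dosing: 20 µM single point, 1% DMSO. Times: 16-18 h seeding, 90 min dark compound exposure, 60 min detection. Detection: beta-gal luminescence. Evaluation: APJ–arrestin association signal. Controls: negative DMSO alone, positive Apelin-13 at 10 nM.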
APJ ag conf: agonists of human apelin receptor APJ, confirmation, cell-based, single concentration, CHO-K1, beta-arrestin, luminescence; shares compounds with APJ ag; CHO-K1 APJ PathHunter beta-arrestin; activation, % at 20 µM; 310 tested, 10% active;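 active = activation above 40%, taking the highest of four retests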;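 also: plate controls were DMSO wells for no effect and apelin-13 at 10 nM for full effect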
Active calls of the source: *.

How did COc1ccc(C(=O)NCC(=O)N/N=C(\C)c2ccco2)cc1OC do in these assays?
A3A deaminase: 3; CXCR6 block: 7; APJ antagonist: -16; CCR6 antag: 3; APOBEC3G inh: 8; APJ ag: -2

Results for O=C(C1CCCO1)N1CCN(C(=S)Nc2ccc(Cl)cc2)CC1 (stereo unspecified) ?
A3A deaminase: 1; CXCR6 block: -10; APJ antagonist: 2; CCR6 antag: 5; APOBEC3G inh: -15; APJ ag: -3

How did O=C(CSCc1cc(=O)n2nc(C3CC3)sc2n1)Nc1ccccc1Cl do in these assays?
A3A deaminase: 2; CXCR6 block: -3; APJ antagonist: 23; CCR6 antag: -13; APOBEC3G inh: 22; APJ ag: 1

How did Cc1ccc(S(=O)(=O)Nc2c(Cl)c(Cl)c(O)c3ccccc23)cc1 do in these assays?
A3A deaminase: -5; APJ antagonist: -23; APOBEC3G inh: 82*; APJ ag: 5

How did COc1ccccc1C/C(N)=N/OC(=O)c1cccc([N+](=O)[O-])c1 do in these assays?
A3A deaminase: -4; CXCR6 block: -11; APJ antagonist: -95; CCR6 antag: -17; APOBEC3G inh: -9; APJ ag: 11*; APJ ag conf: 37

What do the screens show for `COc1ccc([N+](=O)[O-])c(S(=O)(=O)c2ccc(Cl)cc2)n1`?
A3A deaminase: -4; CXCR6 block: 68*; APJ antagonist: 16; CCR6 antag: 75*; APOBEC3G inh: 2; APJ ag: -3

Results for O=C(COc1ccccc1[N+](=O)[O-])Nc1ccc(N2CCN(C(=O)c3cccs3)CC2)cc1 ?
A3A deaminase: 0; CXCR6 block: 3; APJ antagonist: -19; CCR6 antag: -17; APOBEC3G inh: -3; APJ ag: 16*; APJ ag conf: 24

Results for N/C(=N\OC(=O)c1ccc2ccccc2c1)c1ccccc1Cl ?
A3A deaminase: -1; CXCR6 block: -18; APJ antagonist: -177; CCR6 antag: -47; APOBEC3G inh: -6; APJ ag: 43*; APJ ag conf: 18

Results for CCc1ccc(NC(=S)Nc2cccc3cnccc23)cc1 ?
A3A deaminase: 1; CXCR6 block: -5; APJ antagonist: -113; CCR6 antag: 15; APOBEC3G inh: -1; APJ ag: 15*; APJ ag conf: -1

How did Cc1ccc(Sc2cc(NCCCO)c([N+](=O)[O-])c3nonc23)cc1 do in these assays?
A3A deaminase: -2; CXCR6 block: 13; APJ antagonist: 7; CCR6 antag: 22; APOBEC3G inh: -6; APJ ag: -3

Results for CCOc1ncccc1C(=O)Nc1cc(S(=O)(=O)N2CCCCC2)ccc1OC ?
A3A deaminase: -2; CXCR6 block: -6; APJ antagonist: 0; CCR6 antag: 0; APOBEC3G inh: -10; APJ ag: 25*; APJ ag conf: -3

How did CCCn1c(=O)c(Br)cn(-c2ccccc2C)c1=O do in these assays?
A3A deaminase: 1; CXCR6 block: -4; APJ antagonist: -5; CCR6 antag: 12; APOBEC3G inh: 12; APJ ag: 2

How did CCOc1cccc(C(=O)Nc2ccc(NC(=O)c3cc4ccccc4o3)c(OC)c2)c1 do in these assays?
A3A deaminase: -5; CXCR6 block: -1; APJ antagonist: 5; CCR6 antag: -11; APOBEC3G inh: -3; APJ ag: 20*; APJ ag conf: 20

How did CCn1c(SCC(=O)N/N=C/c2ccc(C)o2)nnc1-c1ccccc1 do in these assays?
A3A deaminase: -2; CXCR6 block: 10; APJ antagonist: -7; CCR6 antag: -4; APOBEC3G inh: -10; APJ ag: -1

What do the screens show for `Oc1ccc(/C=N/Nc2ccnc3cc(Cl)ccc23)cc1O`?
A3A deaminase: 0; CXCR6 block: -12; APJ antagonist: -56; CCR6 antag: 22; APOBEC3G inh: -1; APJ ag: 15*; APJ ag conf: 16

How did Cc1ccc(CC(=S)N2CCOCC2)cc1 do in these assays?
A3A deaminase: -3; CXCR6 block: -3; APJ antagonist: 5; CCR6 antag: 13; APOBEC3G inh: 14; APJ ag: -3

What do the screens show for `COc1ccc(OCC(=O)Nc2nnc(S(=O)(=O)N3CCCCCC3)s2)cc1`?
A3A deaminase: -1; CXCR6 block: -3; APJ antagonist: 2; CCR6 antag: 10; APOBEC3G inh: -2; APJ ag: -1

Results for CC1(C)CCCC2(C)C1CCC1(C)OC(=O)CCC12 (stereo unspecified) ?
CXCR6 block: -8

Results for Cc1ccc(C(=O)N2CCN(c3ncnc4c3cnn4-c3ccccc3)CC2)cc1 ?
A3A deaminase: 0; CXCR6 block: -9; APJ antagonist: -20; APOBEC3G inh: -5; APJ ag: 32*; APJ ag conf: -2

How did COc1ccc(Cl)cc1-c1nc(SCC(=O)NC(C)C(C)C)n[nH]1 (stereo unspecified) do in these assays?
A3A deaminase: 1; CXCR6 block: -1; APJ antagonist: -16; CCR6 antag: 18; APOBEC3G inh: -8; APJ ag: -2

Results for N#C/C(=C\c1ccc([N+](=O)[O-])o1)c1nc2ccccc2[nH]1 ?
A3A deaminase: 2; APJ antagonist: -15; CCR6 antag: 3; APOBEC3G inh: 1; APJ ag: 42*; APJ ag conf: 6

Results for COC(=O)[C@]1(Cc2ccccc2)N[C@H](CN(C)C(=O)Nc2ccc(OC)cc2)[C@@H]2C(=O)N(Cc3ccccc3)C(=O)[C@@H]21 ?
A3A deaminase: -1; CXCR6 block: 3; APJ antagonist: -7; CCR6 antag: 1; APOBEC3G inh: 5; APJ ag: 12*; APJ ag conf: -3

Screens from PubChem BioAssay.
